In brackets after ≈: the same amount, converted by molar mass. Activity calls are given as the source filed them. No cut-off for these calls is given here.
Tests used:
[1] = test system: Pseudomonas aeruginosa; test: Antimicrobial activity against Pseudomonas aeruginosa assessed as inhibition of microbial growth at 45 uM after 24 hrs; format: functional, organism-based
Method in brief: (§1)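 Broth microdilution single-concentration read: overnight cultures diluted 1:1000, compound in DMF (≤2.0%) added, 37°C for 24 h, growth inhibition scored visually by lack of turbidity; triplicate. Gram-positives grown in TSB, Gram-negatives in LB.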

[2] = test system: Staphylococcus aureus; test: Antibiofilm activity against Staphylococcus aureus incubated for 24 hrs followed by biofilm resuspension in PBS and measured after 24 hrs; format: functional
Method in brief: (§2)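 Biofilms grown 24 h in 96-well plates from overnight cultures standardized to OD600 0.5 in fresh medium (human serum only for S. aureus; TSB for Gram-positives, LB for Gram-negatives). Medium then replaced with fresh medium containing a concentration range above and below MIC, 37°C overnight. After 24 h biofilm resuspended in PBS, serially diluted, plated in duplicate, CFU counted after 24 h at 37°C. Activity relative to untreated; three technical replicates; MBEC50 reported.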

[3] = test system: Enterococcus faecium; test: Induction of spontaneous mutation in Enterococcus faecium at 2 to 10 MIC; format: functional, organism-based
[4] = test system: Enterobacter cloacae; test: Antibiofilm activity against Enterobacter cloacae incubated for 24 hrs followed by biofilm resuspension in PBS and measured after 24 hrs; format: functional; method in brief: as §2
[5] = test system: Staphylococcus aureus; test: Bactericidal activity against methicillin-resistant Staphylococcus aureus at MIC measured after drug wash out after 120 mins by time kill assay; format: functional
Method in brief: (§3)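 MRSA from stationary phase was regrown 3 h in TSB and seeded at OD600 0.5. […] After 120 min, cells were centrifuged and washed, serially diluted and plated for CFU. Percent recovery is relative to no-drug controls.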

[6] = Selectivity index, ratio of IC50 for human A549 cells to MIC for Klebsiella pneumoniae
[7] = test system: Enterobacter cloacae; test: Bactericidal activity against Enterobacter cloacae after 24 hrs; format: functional
[8] = test system: Acinetobacter baumannii; test: Antimicrobial activity against Acinetobacter baumannii assessed as inhibition of microbial growth after 24 hrs; format: functional
Method in brief: (§4)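 Broth microdilution against multidrug-resistant clinical ESKAPE isolates. Overnight cultures (TSB for Gram-positives, LB for Gram-negatives) diluted 1:1000 in fresh medium, compound in DMF (≤2.0% DMF) added at decreasing concentrations, 37°C.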

[9] = test system: Enterococcus faecium; test: Antibiofilm activity against Enterococcus faecium incubated for 24 hrs followed by biofilm resuspension in PBS and measured after 24 hrs; format: functional; method in brief: as §2
[10] = test system: Acinetobacter baumannii; test: Ratio of MIC for Acinetobacter baumannii measured after 8 cycle passage to MIC for wild type Acinetobacter baumannii; format: functional
[11] = test system: Acinetobacter baumannii; test: Antimicrobial activity against Acinetobacter baumannii assessed as inhibition of microbial growth at 45 uM after 24 hrs; format: functional, organism-based; method in brief: as §1
[12] = test system: Enterococcus faecium; test: Antimicrobial activity against Enterococcus faecium assessed as inhibition of microbial growth after 24 hrs; format: functional; method in brief: as §4
[13] = test system: Klebsiella pneumoniae; test: Antibiofilm activity against Klebsiella pneumoniae incubated for 24 hrs followed by biofilm resuspension in PBS and measured after 24 hrs; format: functional; method in brief: as §2
[14] = Cytotoxicity against human A549 cells assessed as cell viability recovery up to 100 uM after 48 hrs by MTT assay; format: cell-based; conditions: read-out: Activity
Method in brief: (§5)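 A549 cells grown in F-12K with L-glutamine, 10% FBS, 1% penicillin-streptomycin, seeded at 1.0 × 10^5 ml−1, allowed to adhere 24 h (37°C, 5% CO2), then exposed to compound in 45% w/v (2-hydroxypropyl)-β-cyclodextrin vehicle for 48 h. MTT 4 h, formazan solubilized in DMSO, absorbance 540 nm. Percent recovery versus vehicle-only; IC50 derived; at least three independent experiments.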

[15] = Cytotoxicity against human A549 cells assessed as cell viability recovery at 225 uM after 48 hrs by MTT assay; format: cell-based; conditions: read-out: Activity; method in brief: as §5
[16] = test system: Staphylococcus aureus; test: Antimicrobial activity against Staphylococcus aureus USA300 strain FPR3757 infected in mouse model of lethal peritonitis assessed as mouse survival at 2 uM, im dosed 1 hr post infection and measured after 5 days post infection; format: functional, organism-based
Method in brief: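 Mice, six per group, infected i.p. with 1 × 10^8 CFU ml−1 S. aureus USA300 FPR3757 in PBS with 5% mucin. Compound given i.m. at 2 μM 1 h later; vehicle 45% w/v (2-hydroxypropyl)-β-cyclodextrin in water i.v.; vancomycin i.v. as control. Monitored twice daily for 5 days, pre-moribund animals euthanized. Survival compared by log-rank test.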

[17] = test system: Staphylococcus aureus; test: Bactericidal activity against methicillin-resistant Staphylococcus aureus assessed as cell survival recovery at MIC measured after drug wash out after 120 mins by time kill assay; format: functional; method in brief: as §3
[18] = Selectivity index, ratio of IC50 for human A549 cells to MIC for Staphylococcus aureus
[19] = test system: Staphylococcus aureus; test: Ratio of MIC for Staphylococcus aureus measured after 8 cycle passage to MIC for wild type Staphylococcus aureus; format: functional
[20] = test system: A549; test: Cytotoxicity against human A549 cells after 48 hrs by MTT assay; format: cell-based; conditions: A549, 48 h; method in brief: as §5
[21] = test system: Klebsiella pneumoniae; test: Antimicrobial activity against Klebsiella pneumoniae assessed as inhibition of microbial growth after 24 hrs; format: functional; method in brief: as §4
[22] = test system: Pseudomonas aeruginosa; test: Bactericidal activity against Pseudomonas aeruginosa after 24 hrs; format: functional
[23] = test system: Klebsiella pneumoniae; test: Bactericidal activity against Klebsiella pneumoniae after 24 hrs; format: functional
[24] = test system: Enterobacter cloacae; test: Antimicrobial activity against Enterobacter cloacae assessed as inhibition of microbial growth after 24 hrs; format: functional; method in brief: as §4
[25] = test system: Pseudomonas aeruginosa; test: Induction of spontaneous mutation in Pseudomonas aeruginosa at 2 to 10 MIC; format: functional, organism-based; conditions: 2 to 10 x MIC
[26] = test system: Pseudomonas aeruginosa; test: Antibiofilm activity against Pseudomonas aeruginosa incubated for 24 hrs followed by biofilm resuspension in PBS and measured after 24 hrs; format: functional; method in brief: as §2
[27] = test system: Enterococcus faecium; test: Antimicrobial activity against Enterococcus faecium assessed as inhibition of microbial growth at 45 uM after 24 hrs; format: functional, organism-based; method in brief: as §1
[28] = test system: Enterobacter cloacae; test: Ratio of MIC for Enterobacter cloacae measured after 8 cycle passage to MIC for wild type Enterobacter cloacae; format: functional
[29] = test system: Pseudomonas aeruginosa; test: Antimicrobial activity against Pseudomonas aeruginosa assessed as inhibition of microbial growth after 24 hrs; format: functional; method in brief: as §4
[30] = test system: Klebsiella pneumoniae; test: Induction of spontaneous mutation in Klebsiella pneumoniae at 2 to 10 MIC; format: functional, organism-based
[31] = test system: Staphylococcus aureus; test: Bactericidal activity against Staphylococcus aureus after 24 hrs; format: functional
[32] = Selectivity index, ratio of IC50 for human A549 cells to MIC for Pseudomonas aeruginosa
[33] = test system: Acinetobacter baumannii; test: Bactericidal activity against Acinetobacter baumannii after 24 hrs; format: functional
[34] = test system: Acinetobacter baumannii; test: Induction of spontaneous mutation in Acinetobacter baumannii at 2 to 10 MIC; format: functional, organism-based
[35] = Induction of hemolysis in human RBC at 10 uM incubated for 15 mins; format: cell-based, Erythrocyte; conditions: red blood cells, read-out: Activity
Method in brief: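 Human RBCs from whole blood, resuspended 20% v/v in HA buffer (NaCl, CaCl2), compound 10 μM, 15 min at 37°C. Centrifuged 5,500 g for 1 min, supernatant OD543 read. Percent hemolysis against DMF vehicle (0%) and 1.0% Triton X-100 (100%); triplicate.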

[36] = test system: Enterobacter cloacae; test: Antimicrobial activity against Enterobacter cloacae assessed as inhibition of microbial growth at 45 uM after 24 hrs; format: functional, organism-based; method in brief: as §1
[37] = test system: Klebsiella pneumoniae; test: Ratio of MIC for Klebsiella pneumoniae measured after 8 cycle passage to MIC for wild type Klebsiella pneumoniae; format: functional
[38] = test system: Staphylococcus aureus; test: Effect on bacterial density of methicillin-resistant Staphylococcus aureus at MIC measured over 2 hrs period by time kill assay; format: functional, organism-based
[39] = test system: Staphylococcus aureus; test: Antimicrobial activity against Staphylococcus aureus assessed as inhibition of microbial growth after 24 hrs; format: functional; method in brief: as §4
[40] = test system: Klebsiella pneumoniae; test: Antimicrobial activity against Klebsiella pneumoniae isolate 1441 assessed as inhibition of microbial growth in presence of 100 uM efflux pump inhibitor reserpine after 24 hrs; format: functional, organism-based
[41] = test system: Enterobacter cloacae; test: Induction of spontaneous mutation in Enterobacter cloacae at 2 to 10 MIC; format: functional, organism-based
[42] = test system: Acinetobacter baumannii; test: Antibiofilm activity against Acinetobacter baumannii incubated for 24 hrs followed by biofilm resuspension in PBS and measured after 24 hrs; format: functional; method in brief: as §2
[43] = Selectivity index, ratio of IC50 for human A549 cells to MIC for Enterococcus faecium
[44] = Selectivity index, ratio of IC50 for human A549 cells to MIC for Acinetobacter baumannii
[45] = test system: Klebsiella pneumoniae; test: Antimicrobial activity against Klebsiella pneumoniae assessed as inhibition of microbial growth at 45 uM after 24 hrs; format: functional, organism-based; method in brief: as §1
[46] = Selectivity index, ratio of IC50 for human A549 cells to MIC for Enterobacter cloacae
[47] = test system: Enterococcus faecium; test: Bactericidal activity against Enterococcus faecium after 24 hrs; format: functional
[48] = test system: Staphylococcus aureus; test: Antimicrobial activity against Staphylococcus aureus assessed as inhibition of microbial growth at 45 uM after 24 hrs; format: functional, organism-based; method in brief: as §1
[49] = test system: Staphylococcus aureus; test: Induction of spontaneous mutation in Staphylococcus aureus at 2 to 10 MIC; format: functional, organism-based

For `CCCCCCCN1C(=N)N(CCCC[C@H]2CNC(=N)N2CCCCC2CCCCC2)C[C@@H]1CC1CCCCC1`, the “growth inhibition (GI)” value [1] was “Active”, the MBEC50 [2] was 7.6 µM and the Activity [3] was “inactive”. The MBEC50 [4] was 13 µM, the “fold change (FC)” value [5] was 2.5 and the “Selectivity Index” value [6] was greater than 139. The MBC90 [7] was 9.6 µM (≈ 5.35 µg/mL), the MIC [8] was 1.6 µM and the MBEC50 [9] was 28 µM. For the same compound, the Ratio [10] was “<=8”, the “growth inhibition (GI)” value [11] was “Active” and the MIC [12] was 1.6 µM. It also gave an MBEC50 [13] of 6.3 µM, a viability at 48 h [14] greater than 65% and a viability at 48 h, 225 µM [15] greater than 50%. The Activity [16] was “Active”, the Survival [17] was 0.2% and the “Selectivity Index” value [18] was greater than 139. The Ratio [19] was 16, the IC50 [20] was greater than 225 µM and the MIC [21] was 1.6 µM. The MBC90 [22] was 4 µM (≈ 2.23 µg/mL), the MBC90 [23] was 4.5 µM (≈ 2.51 µg/mL) and the MIC [24] was 1.6 µM. The Activity [25] was “inactive”, the MBEC50 [26] was 34 µM and the “growth inhibition (GI)” value [27] was “Active”. For the same compound, the Ratio [28] was “<=8”, the MIC [29] was 1.6 µM and the Activity [30] was “inactive”. The MBC90 [31] was 3.9 µM (≈ 2.17 µg/mL), the “Selectivity Index” value [32] was greater than 139 and the MBC90 [33] was 2.8 µM (≈ 1.56 µg/mL). For the same compound, the Activity [34] was “inactive”, the hemolysis at 0.25 h, 10 µM [35] was 0.34% and the “growth inhibition (GI)” value [36] was “Active”. For the same compound, the Ratio [37] was “<=8”, the Activity [38] was “inactive” and the MIC [39] was 1.6 µM. The “growth inhibition (GI)” value [40] was “Active”, the Activity [41] was “inactive” and the MBEC50 [42] was 14 µM. The “Selectivity Index” value [43] was greater than 139, the “Selectivity Index” value [44] was greater than 139 and the “growth inhibition (GI)” value [45] was “Active”. The “Selectivity Index” value [46] was greater than 139, the MBC90 [47] was 2.9 µM (≈ 1.62 µg/mL) and the “growth inhibition (GI)” value [48] was “Active”. The Activity [49] was “inactive”.

Reference: ChEMBL document CHEMBL3421570, “Combinatorial Libraries As a Tool for the Discovery of Novel, Broad-Spectrum Antibacterial Agents Targeting the ESKAPE Pathogens” (J Med Chem, 2015)
